Holding throughout (format): functional
Assay [1] relates to Mycobacterium tuberculosis. Put plainly: Minimum Inhibitory Concentration against drug-resistant strain resistant to Ciprofloxacin. In outline:
(§1)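 MICs by microplate alamar blue assay against M. tuberculosis strains resistant to isoniazid (ATCC 35822), rifampin (ATCC 35838), ethambutol, kanamycin or ciprofloxacin, drug-sensitive strain Erdman, and M. avium (ATCC 25291). MIC = minimum concentration giving 90% growth inhibition.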

In assay [2] the test system is Mycobacterium tuberculosis. Put plainly: Minimum Inhibitory Concentration against drug-resistant strain resistant to Ethambutol. The gist of the method: as §1
For assay [3], the system named is Mycobacterium tuberculosis. Put plainly: Minimum Inhibitory Concentration against drug-resistant strain resistant to Isoniazid. In outline:
as §1

For assay [4], the system named is Mycobacterium tuberculosis. Put plainly: Minimum Inhibitory Concentration against drug-resistant strain resistant to Rifampin. In outline: as §1

The structures appear in SMILES notation. In brackets after ≈: the same amount, converted by molar mass.

Broadly, the MIC is the smallest concentration in the dilution series that meets the test's criterion for growth inhibition. A low value points to a more susceptible organism. Regarding `Clc1nc(-c2ccco2)c2ncn(Cc3ccccc3)c2n1`, the minimum inhibitory concentration (MIC) is less than 0.39 µg/mL in assay [1], less than 0.39 µg/mL in assay [2], 3.13 µg/mL (≈ 10.1 µM) in assay [3] and 1.56 µg/mL (≈ 5.02 µM) in assay [4].

Source of the values: ChEMBL document CHEMBL1135898, “Synthesis and antimycobacterial activity of 6-arylpurines: the requirements for the N-9 substituent in active antimycobacterial purines” (J Med Chem, 2002).
